In series [1] the target is T1, Cysteinyl leukotriene receptor 1 (Cavia porcellus) (UniProt Q2NNR5).
T1 sequence (whole entry): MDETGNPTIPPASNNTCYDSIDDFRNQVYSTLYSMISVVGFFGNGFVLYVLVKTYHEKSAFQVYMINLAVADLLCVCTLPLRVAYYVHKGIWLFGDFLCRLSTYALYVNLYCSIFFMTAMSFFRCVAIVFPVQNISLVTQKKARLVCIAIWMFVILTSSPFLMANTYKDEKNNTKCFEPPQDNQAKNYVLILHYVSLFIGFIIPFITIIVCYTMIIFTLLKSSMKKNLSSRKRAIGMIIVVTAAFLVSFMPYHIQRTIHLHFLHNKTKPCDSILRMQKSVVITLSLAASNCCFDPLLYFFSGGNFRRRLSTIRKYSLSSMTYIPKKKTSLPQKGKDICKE
Put plainly: Negative logarithm of molar dissociation constant on guinea pig trachea at Cysteinyl leukotriene D4 receptor, when LTE4 is used as agonist. The class given is functional. A digest of the protocol: (§1)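 Guinea pig tracheal spirals, each trachea split into two sections for paired experiments, in 10-mL baths of modified Krebs' buffer at 37 °C gassed with 95% O2/5% CO2. Resting tension was 2 g, with 60 min stabilization. Responses were expressed relative to carbachol (30 μM). Test compound was preincubated 30 min before cumulative LTE4 log-increment curves; paired controls received vehicle. EC50 was obtained by linear regression and KB = [antagonist]/(dose ratio − 1).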

Series [2] deals with T1, Cysteinyl leukotriene receptor 1 (Cavia porcellus). Put plainly: Negative logarithm of molar dissociation constant on guinea pig trachea at LTD4 receptor, when LTE4 is used as agonist. The series is classed as functional. A digest of the protocol: as §1
The nature of series [3]: Partition coefficient (logP). Particulars: octanol/water. The class given is physicochemical.
The nature of series [4]: Antagonist activity was determined. The class given is functional. A digest of the protocol: as §1

The term pKB denotes −log10 of the KB, conventionally taken in molar units. The low end stands for a large KB, the high end for a small KB. For `COc1cc(C(=O)NS(=O)(=O)c2ccccc2Cl)ccc1Cc1csc2ccc(NC(=O)CC3CCCC3)cc12`, the pKB in series [1] was 9.6.
In series [2], `COc1cc(C(=O)NS(=O)(=O)c2ccccc2C)ccc1CN1CCOc2ccc(NC(=O)CC3CCCC3)cc21` gave a pKB of 9.68.
The molecule `COc1cc(C(=O)NS(=O)(=O)c2ccccc2C)ccc1Cc1csc2ccc(NC(=O)CC3CCCC3)cc12` displayed a pKB in series [1] of 9.25.
Take `COc1cc(C(=O)NS(=O)(=O)c2ccccc2)ccc1CN1CCOc2ccc(NC(=O)CC3CCCC3)cc21`: the pKB in series [1] was determined as 9.1.
Same read-out and setting: in the case of `COc1cc(C(=O)NS(=O)(=O)c2ccccc2)ccc1Cn1cnc2ccc(NC(=O)OC3CCCC3)cc21` it was 9.2.
In the case of `COc1cc(C(=O)NS(=O)(=O)c2ccccc2)ccc1CN1CCOc2ccc(NC(=O)OC3CCCC3)cc21`, in series [1], the pKB is 9.02.
Broadly, the logP is the decadic logarithm of the partition coefficient of the neutral form, usually between octanol and water. In turn, `c1ccc2sccc2c1` [BENZOTHIOPHENE] came in with a logP in series [3] of 3.09.
On to `COc1cc(C(=O)NS(=O)(=O)c2ccccc2)ccc1Cn1cnc2ccc(NC(=O)CC3CCCC3)cc21`, for which the negative logarithm of the KB (pKB) in series [1] came to 9.22.
In general, pA2 refers to the negative logarithm of the molar antagonist concentration that doubles the agonist concentration needed for the same response. A low value points to a weaker antagonist. As to `COc1cc(C(=O)NS(=O)(=O)c2ccccc2)ccc1Cn1ncc2ccc(NC(=O)OC3CCCC3)cc21` [ICI-198615], in series [4], the pA2 came out at 10.1.
For the molecule `COc1cc(C(=O)NS(=O)(=O)c2ccccc2)ccc1COc1cccc(NC(=O)OC2CCCC2)c1`, in series [1], the pKB was found to be 7.14.
On to `COc1cc(C(=O)NS(=O)(=O)c2ccccc2)ccc1Cc1nn(C)c2ccc(NC(=O)OC3CCCC3)cc12`, for which, in series [2], the pKB came out at 10.3.
Molecule `COc1cc(C(=O)NS(=O)(=O)c2ccccc2)ccc1Cc1csc2ccc(NC(=O)OC3CCCC3)cc12` returned a pKB in series [1] of 9.31.
Still for that read-out and setting: in the case of `CNc1ccc(NC(=O)OC2CCCC2)cc1C(=O)Cc1ccc(C(=O)NS(=O)(=O)c2ccccc2C)cc1OC` it was 9.07.
Turning to `c1ccc2[nH]nnc2c1` [BENZOTRIAZOLE], the logP in series [3] was 1.34.
In series [3], `c1ccc2[nH]cnc2c1` [BENZIMIDAZOLE] displayed a logP of 1.2.
Take `Cn1ccc2ccccc21`: the logP in series [3] was 2.72.
With `COc1cc(C(=O)NS(=O)(=O)c2ccccc2)ccc1Cn1nnc2ccc(NC(=O)CC3CCCC3)cc21`, the pKB in series [1] turned out to be 9.86.
`c1ccc2[nH]ncc2c1` [INDAZOLE] returned a logP in series [3] of 1.82.
Regarding `COc1cc(C(=O)NS(=O)(=O)c2ccccc2)ccc1CN1CCc2ccc(NC(=O)CC3CCCC3)cc21`, the pKB in series [1] turned out to be 9.11.

The values above are taken from ChEMBL document CHEMBL1125052, “Synthesis and in vitro LTD4 antagonist activity of bicyclic and monocyclic cyclopentylurethane and cyclopentylacetamide N-arylsulfonyl amides” (J Med Chem, 1990).
